hK5 inh: kallikrein 5 (human) inhibition; recombinant hK5, fluorogenic AMC substrate cleavage; inhibition, % at 5 µM; actives 0.59% (n = 210,000);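 active = inhibition of 40% or more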;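 note: 0% = enzyme controls without compound and 100% = no-enzyme blanks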
FXIa inh 1536: inhibitors of human coagulation factor XIa; actives 0.14% (n = 220,000); inhibition, % at 5 µM; purified FXIa, Boc-Glu-Ala-Arg-AMC fluorogenic substrate; AID 798;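 active = inhibition of at least 40%; inactive = inhibition below 40%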;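 note: fluorescence of freed AMC excited at 355 nm; 0% = enzyme without compound and 100% = no enzyme blank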
Target sequence (P03951 19-387 limits assumed): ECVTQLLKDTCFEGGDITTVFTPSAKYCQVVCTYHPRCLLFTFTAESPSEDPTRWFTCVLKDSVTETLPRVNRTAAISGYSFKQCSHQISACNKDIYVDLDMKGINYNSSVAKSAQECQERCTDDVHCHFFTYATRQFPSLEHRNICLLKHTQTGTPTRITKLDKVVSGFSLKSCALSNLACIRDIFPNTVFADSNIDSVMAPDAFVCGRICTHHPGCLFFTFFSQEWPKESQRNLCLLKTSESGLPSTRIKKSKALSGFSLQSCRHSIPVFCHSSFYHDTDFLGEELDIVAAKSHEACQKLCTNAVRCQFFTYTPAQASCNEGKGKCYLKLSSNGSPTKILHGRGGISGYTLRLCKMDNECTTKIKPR
Target sequence (P03951 388-625 limits assumed): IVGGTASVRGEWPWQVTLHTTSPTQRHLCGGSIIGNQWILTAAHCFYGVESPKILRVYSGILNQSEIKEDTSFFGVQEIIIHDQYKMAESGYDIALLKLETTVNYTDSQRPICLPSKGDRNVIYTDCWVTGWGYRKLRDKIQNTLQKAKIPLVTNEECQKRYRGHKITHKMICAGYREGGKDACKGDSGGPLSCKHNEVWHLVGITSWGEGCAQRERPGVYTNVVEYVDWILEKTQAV
Thrombin inh: thrombin (human) inhibition; alpha-thrombin, Boc-VPR-AMC fluorogenic substrate cleavage; actives 0.26% (n = 220,000); inhibition, % at 5 µM; P00734;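 active = inhibition at or above 40%; inactive = inhibition below 40%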;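 note: 0% = enzyme with no compound and 100% = wells without enzyme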
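signal = AMC fluorescence, 355/460 nm | material = human alpha-thrombin enzyme | control set = enzyme without compound as high, wells lacking enzyme as low | times = reaction at room temperature | read-out basis = percent inhibition scaled between no-compound controls and no-enzyme blanks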
STAT3 activator: increases IL-6 driven STAT3 reporter signal | activation (% of control), % at 5.6 µM | AID 871 | actives 0.91% (n = 190,000) | U3A cells, IL-6 STAT3-luciferase reporter, luminescence; 100% = signal with IL-6 EC80 alone;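 active = activation above the screen-wide mean of compound activation plus 3 SD, cut at about 130% in these data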;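 note: 0% = background luminescence of wells with medium and substrate only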
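Assay system – human STAT1-deficient U3A cells with stable STAT3-luciferase reporter · Also added – IL-6 (33 ng/mL) · Schedule – compound 1 h, then IL-6 6 h at 37 °C · Technique – reporter luminescence signal · Evaluation – % activation versus median of IL-6-stimulated wells · Benchmarks – IL-6-only wells as 100% reference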
FXIIa inh: inhibitors of human coagulation factor XIIa. inhibition, % at 5 µM. P00748. actives 0.3% (n = 220,000). purified FXIIa, Boc-QGR-AMC fluorogenic substrate, 2 h; in the data active = inhibition above about 40%;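 note: 0% = enzyme with no compound and 100% = blank without enzyme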
AHR activator: activates the human aryl hydrocarbon receptor; actives 2.5% (n = 320,000); activation, % at 5 µM; AHR-responsive luciferase reporter cells, luminescence; P35869; AID 2796; in the data active = activation above about 47%;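 note: 0% = vehicle wells and 100% = reference agonist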
* = called active by the depositor; nt = not tested or not shown. Shown are actives, neighbours in structure and some others; about 3.5% of the full set was active somewhere.

SMILES	hK5 inh	FXIa inh 1536	Thrombin inh	STAT3 activator	FXIIa inh	AHR activator
CCOc1ccccc1NC(=O)c1cc(-c2ccccn2)nc2ccccc12	nt	nt	nt	nt	nt	71.2*
Cc1onc(-c2ccccc2)c1CNS(=O)(=O)c1ccccc1[N+](=O)[O-]	16.6	-4.6	-12.3	nt	0.7	1.8
COc1ccc(-c2nc3ccc([N+](=O)[O-])cc3o2)cc1	-6.2	6.2	-0.6	89.6	16.2	-3.0
O=C(CO/N=C1\CCCc2nonc21)Nc1ccc(Br)cc1	-26.3	8.4	-1.7	101.8	6.3	77.5*
Fc1cccc(Cl)c1CSc1nnc2ccccn12	-4.3	-4.3	-12.3	101.7	2.2	1.6
O=C(O)CCc1nnc(SCC(=O)Nc2cccc(C(F)(F)F)c2)[nH]c1=O	3.1	-0.6	-3.9	96.2	10.8	-0.4
COC(=O)c1c(NC(=O)COC(=O)Cn2cnc3ccccc32)sc(C)c1C	37.3	43.6*	11.9	91.1	15.0	1.7
Cc1ccc(-c2cc(N)n(-c3ccc(C)cc3)n2)cc1	-3.0	1.9	2.2	103.9	13.6	51.8*
Cc1cccc(S(=O)(=O)N/N=c2\sc3ccccc3n2C)c1	2.2	1.8	-4.2	129.3	10.3	66.4*
COc1cccc(CCN2CCC(CNS(=O)(=O)c3cc(-c4cc(C)no4)ccc3C)CC2)c1	nt	nt	nt	nt	nt	0.4
Cc1cc(NC(=O)c2cc(-c3ccc(C)c(C)c3)nc3ccccc23)no1	-5.7	-7.8	-3.4	111.3	1.1	58.2*
Cc1ccc(CNC(=O)C2CCC(CNS(=O)(=O)c3cccs3)CC2)cc1 (stereo unspecified)	nt	nt	nt	nt	nt	-0.2
Cc1ccc(NC(=O)c2c(-c3c(F)cccc3Cl)noc2C)cc1F	0.3	-4.5	0.2	99.0	6.8	4.1
COC(=O)c1ccccc1NC(=O)C1CC(=O)N(c2ccc(F)cc2)C1 (stereo unspecified)	88.5*	8.8	50.3*	86.4	29.3	-5.2
CCC(c1nnnn1Cc1ccc(OC)cc1)N(CCCO)Cc1cc2cc3c(cc2[nH]c1=O)OCO3 (stereo unspecified)	1.3	5.8	4.6	104.1	8.8	26.6
O=[N+]([O-])c1cccc(S(=O)(=O)c2ccc(NCCO)c([N+](=O)[O-])c2)c1	20.1	-0.4	1.8	96.6	10.6	-2.4
Clc1ccc(-c2ccccc2)nn1	45.1*	-8.6	-6.2	nt	5.4	-0.6
O=C(O)Cn1ccc2ccccc21	-0.1	-0.6	-1.1	nt	8.1	15.8
O=C(O)/C=C/C(=O)Nc1ccc(-c2ccccc2)cc1	-3.3	-2.8	2.3	106.7	7.3	6.3
CCOC(=O)c1c(C)[nH]c(C)c1C(=O)COC(=O)/C=C/c1cccc(C(F)(F)F)c1	-11.3	6.0	-9.1	108.8	10.9	-0.1
CC(OC(=O)c1cccc(-n2cnnn2)c1)C(=O)Nc1cccc(Cl)c1 (stereo unspecified)	nt	nt	nt	nt	nt	5.7
Cc1nc(NC2=NCN(CCN3CCOCC3)CN2)nc2c(C)cccc12	nt	nt	nt	175.5*	nt	nt
O=C(NCCc1c[nH]c2ccccc12)c1ccc2c(c1)OCO2	nt	nt	nt	nt	nt	41.7
CC(=O)N(/N=C1\Sc2ccccc2C1=O)c1cccc(C)c1	8.7	-3.1	5.4	110.6	-6.1	76.5*
O=C(Cn1nnc(-c2ccccc2)n1)OCc1ccccc1	3.5	4.4	-2.7	101.1	5.9	-0.5
SMILES	hK5 inh	FXIa inh 1536	Thrombin inh	STAT3 activator	FXIIa inh	AHR activator
O=C1c2cccc3cccc(c23)C(=O)N1c1ccccn1	47.3*	33.6	6.2	76.5	29.1	-3.3
C#CCn1c(O)c(N=NC(=O)C(O)c2ccccc2)c2ccccc21 (stereo unspecified)	1.2	1.9	-4.0	nt	5.5	66.8*
Cc1nc(-c2ccncc2)sc1C(=O)Nc1ccc(Cl)cc1	3.6	0.5	1.1	77.0	nt	64.5*
Cn1cc(Br)c(NC(=O)/C=C/C(=O)O)n1	2.5	13.0	2.0	nt	5.8	-0.7
Oc1nc(Nc2ccccc2)sc1/C=C1\C=Nc2ccccc21	2.3	0.9	-0.6	nt	9.7	147.0*
C=CCn1c(SCC(=O)N2CCc3ccccc3C2)nc2sc(C)c(C)c2c1=O	8.4	2.7	-5.8	106.9	10.4	0.7
CC1(C)CC(=O)C/C(=N/Nc2nc3ccccc3s2)C1	7.8	0.9	-0.1	115.5	12.9	23.0
C=CCn1cc(C(=O)NCc2ccc3c(c2)OCO3)c(=O)c2cc(S(=O)(=O)N(CC)CC)ccc21	-5.4	6.2	42.0*	98.3	12.8	nt
CCOC(=O)c1sc(N)c(C#N)c1CSc1nc2ccc(C)cc2[nH]1	40.0*	0.5	4.5	92.9	11.4	70.1*
CN(C)c1nc(N)nc(/C(C#N)=C/C2CC3C=CC2C3)n1 (stereo unspecified)	0.2	-6.0	-4.0	112.8	9.3	47.2*
O=C(Nc1cccc2ccccc12)N1CC=C(c2ccccc2)CC1	-13.2	4.2	-4.7	103.5	12.0	54.2*
CSCCC(NC(=O)COc1ccccc1)C(=O)OC(C)C(=O)Nc1ccccc1C (stereo unspecified)	nt	nt	nt	nt	nt	4.0
COc1ccc(Cn2c(CCC(=O)O)nc3cccnc32)cc1	-6.0	2.3	-3.0	106.0	15.2	-3.1
COc1cccc(Nc2nc(-c3ccccc3)nc3ccccc23)c1	nt	nt	nt	nt	nt	53.8*
O=C1CC(=O)Nc2cc(S(=O)(=O)N3CCN(c4ccc([N+](=O)[O-])cc4)CC3)ccc2N1	nt	nt	nt	nt	nt	-0.3
C/C(=N\NC(=O)c1cccc(N/N=C(\C)c2ccc([N+](=O)[O-])cc2)c1)c1ccc([N+](=O)[O-])cc1	6.0	4.0	3.6	nt	16.1	4.8
CCOC(=O)C[n+]1c(C)sc2ccc(OC)cc21	-9.7	9.2	1.5	105.2	43.1*	0.5
Cc1cccc(CC2S/C(=N/c3ccccn3)NC2=O)c1 (stereo unspecified)	-7.4	-14.6	-2.4	97.1	0.2	7.0
CCc1cccc2sc(N3CCN(C(=O)c4ccc([N+](=O)[O-])o4)CC3)nc12	nt	nt	nt	nt	nt	7.9
Cc1cccc2cc(CNCC3CCCO3)c(Cl)nc12 (stereo unspecified)	-2.5	-2.3	-11.3	93.3	3.6	0.8
CCN(CC)Cc1c(NC(=O)c2ccccc2)sc(C)c1C	-2.5	-3.7	-6.3	123.0	4.9	64.8*
COc1ccc(N=Cc2[nH]c3ccccc3c2O)cc1	2.6	0.6	7.0	117.0	6.6	25.9
CCCCCNc1nc(N2CCCC2)c2c(c1C#N)CCN(C)C2	-18.6	-3.4	0.4	102.1	9.5	59.5*
CC(C)C(c1nnnn1Cc1ccccc1)N(CCCO)Cc1cc2cc3c(cc2[nH]c1=O)OCO3 (stereo unspecified)	-25.5	0.4	-3.8	100.2	14.0	64.0*
CCc1nc(SCC(=O)c2ccccc2)c2ccccc2n1	1.1	1.4	5.4	91.0	10.6	50.9*
O=C(O)/C=C/C(=O)Nc1cccnc1	71.8*	15.7	30.6	94.3	11.3	0.9
COc1cccc(NC(=S)N2CCN(Cc3ccccc3)CC2)c1	-25.1	-6.4	-5.0	105.1	-1.1	-2.3
O=c1c2[nH]c3ccccc3c2nc2n1CCS2	3.9	2.5	3.5	89.0	10.2	57.0*
Cc1ccc(/C=N/n2cnnc2)s1	52.7*	8.6	18.4	104.7	15.8	-1.0
